The results in this text go back to ChEMBL document CHEMBL1772951, “Synthesis of some novel benzofuran-2-yl(4,5-dihyro-3,5-substituted diphenylpyrazol-1-yl) methanones and studies on the antiproliferative effects and reversal of multidrug resistance of human MDR1-gene transfected mouse lymphoma cells in vitro” (Eur J Med Chem, 2011).

Data set [1] deals with ATP-dependent translocase ABCB1 (Homo sapiens, UniProt P08183). The data set can be described thus: Inhibition of human MDR1 expressed in mouse L5178Y cells assessed as rhodamine 123 accumulation at 20 ug/ml preincubated for 10 mins before rhodamine 123 challenge measured after 20 mins by flow cytometry relative to wild type. It is filed as cell-based. In short, it runs like this:
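L5178Y cells were transfected with human MDR1 via pHa MDR1/A retrovirus and kept under 60 ng/ml colchicine, alongside parental cells, in McCoy's 5A with 10% horse serum at 37 °C, 5% CO₂. Cells at 2 × 10⁶/ml in serum-free medium got compound for 10 min at room temperature, then rhodamine 123 for 20 min at 37 °C. Cells were washed twice and read by flow cytometry, with verapamil as positive control. FAR = (MDR treated/MDR control)/(parental treated/parental control). One representative experiment, 1 × 10⁴ cells.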
On the technique in general: In flow cytometry, cells or beads pass a laser one at a time.

In data set [2] the test system is L5178Y MDR1-transfected mouse lymphoma cells (Mus musculus). The data set can be described thus: Antiproliferative activity against mouse MDR1-transfected L5178Y lymphoma cells after 72 hrs by MTT assay. As to conditions: L5178Y MDR1, 72 h.

≈ marks a conversion by molar mass, not a printed value.

ATP-dependent translocase ABCB1, sequence (P08183 whole entry): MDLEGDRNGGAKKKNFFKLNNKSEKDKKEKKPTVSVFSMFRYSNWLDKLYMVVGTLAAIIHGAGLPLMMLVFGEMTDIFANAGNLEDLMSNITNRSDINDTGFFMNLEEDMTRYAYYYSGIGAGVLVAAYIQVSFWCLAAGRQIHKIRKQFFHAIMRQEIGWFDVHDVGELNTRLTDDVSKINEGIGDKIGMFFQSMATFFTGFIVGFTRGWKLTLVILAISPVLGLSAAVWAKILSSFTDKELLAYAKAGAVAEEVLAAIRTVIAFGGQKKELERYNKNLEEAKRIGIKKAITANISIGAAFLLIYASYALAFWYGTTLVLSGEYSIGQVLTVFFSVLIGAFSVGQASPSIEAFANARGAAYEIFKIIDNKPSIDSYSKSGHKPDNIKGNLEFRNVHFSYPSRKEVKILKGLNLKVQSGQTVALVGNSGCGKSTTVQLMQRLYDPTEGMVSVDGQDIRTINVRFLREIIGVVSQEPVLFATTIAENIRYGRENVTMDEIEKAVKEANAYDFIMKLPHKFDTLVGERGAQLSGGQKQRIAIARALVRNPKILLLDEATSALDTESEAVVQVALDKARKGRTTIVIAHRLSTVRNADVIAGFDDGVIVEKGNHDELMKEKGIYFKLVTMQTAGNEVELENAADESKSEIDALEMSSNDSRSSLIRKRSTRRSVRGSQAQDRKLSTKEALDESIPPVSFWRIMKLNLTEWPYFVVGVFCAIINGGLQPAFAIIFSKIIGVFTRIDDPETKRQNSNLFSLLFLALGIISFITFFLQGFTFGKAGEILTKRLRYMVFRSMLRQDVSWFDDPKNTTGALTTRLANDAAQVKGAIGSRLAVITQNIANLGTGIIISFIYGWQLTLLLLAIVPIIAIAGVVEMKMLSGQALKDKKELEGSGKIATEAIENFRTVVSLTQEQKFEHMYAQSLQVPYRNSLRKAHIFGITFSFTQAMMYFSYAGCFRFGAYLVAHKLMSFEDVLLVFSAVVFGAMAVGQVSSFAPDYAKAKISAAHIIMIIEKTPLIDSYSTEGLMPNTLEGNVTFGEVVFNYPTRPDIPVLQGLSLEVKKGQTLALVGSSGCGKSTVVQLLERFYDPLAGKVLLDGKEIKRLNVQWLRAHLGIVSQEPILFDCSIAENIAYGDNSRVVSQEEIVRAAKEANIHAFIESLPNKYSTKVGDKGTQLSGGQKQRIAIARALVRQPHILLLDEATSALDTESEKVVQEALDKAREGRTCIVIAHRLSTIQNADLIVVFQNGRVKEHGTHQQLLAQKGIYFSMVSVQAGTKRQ

A word on the IC50: it is the midpoint of a concentration-inhibition curve. Turning to `O=C(c1cc2ccccc2o1)N1N=C(c2ccccc2)CC1c1ccc(F)cc1` (centres undefined), the RFU in data set [1] was 20.06. In data set [2], the 50% inhibitory concentration (IC50) worked out at 9.94 µg/mL (≈ 25.8 µM).

Regarding `COc1ccc(C2CC(c3ccc(F)cc3)=NN2C(=O)c2cc3ccccc3o2)cc1` (centres undefined), the RFU in data set [1] is recorded as 8.72. Half-maximal inhibition in data set [2] (IC50) required 23 µg/mL (≈ 55.5 µM).

For the compound `COc1ccc(C2CC(c3ccc(Cl)cc3)=NN2C(=O)c2cc3ccccc3o2)cc1OC` (centres undefined), in data set [1], the RFU is 5.87. Moreover, 6.29 µg/mL (≈ 13.6 µM) corresponded to half-maximal inhibition in data set [2] (IC50).

Turning to `O=C(c1cc2ccccc2o1)N1N=C(c2ccccc2)CC1c1ccc(Cl)cc1` (centres undefined), the RFU in data set [1] is reported as 8.34. In data set [2], this compound gave a half-inhibitory concentration (IC50) of 5.13 µg/mL (≈ 12.8 µM).

For `COc1ccc(C2CC(c3ccccc3)=NN2C(=O)c2cc3ccccc3o2)cc1OC` (centres undefined), the RFU in data set [1] is 29.9. The same compound registered a half-inhibitory concentration (IC50) in data set [2] of 6.89 µg/mL (≈ 16.2 µM).

For `O=C(c1cc2ccccc2o1)N1N=C(c2ccc(Cl)cc2)CC1c1ccc(Cl)cc1` (centres undefined), the RFU in data set [1] turned out to be 2.9. The same compound registered an IC50 in data set [2] of 8.5 µg/mL (≈ 19.5 µM).

Regarding `COc1ccc(C2CC(c3ccc(F)cc3)=NN2C(=O)c2cc3ccccc3o2)cc1OC` (centres undefined), the RFU in data set [1] is given as 16.22. Besides, the IC50 in data set [2] is above 50 µg/mL.

In the case of `O=C(c1cc2ccccc2o1)N1N=C(c2ccc(Cl)cc2)CC1c1ccc([N+](=O)[O-])cc1` (centres undefined), in data set [1], the RFU is listed as 12.61. This compound also came in with a half-inhibitory concentration (IC50) in data set [2] of 34.1 µg/mL (≈ 76.5 µM).

For `O=C(c1cc2ccccc2o1)N1N=C(c2ccc(F)cc2)CC1c1ccc(Cl)cc1` (centres undefined), the RFU in data set [1] was 6.96. This compound returned an IC50 in data set [2] above 50 µg/mL.

Regarding `O=C(c1cc2ccccc2o1)N1N=C(c2ccc(F)cc2)CC1c1ccccc1Cl` (centres undefined), the RFU in data set [1] is given as 16.94. This compound also returned a concentration for half-maximal inhibition (IC50) in data set [2] of 45.2 µg/mL (≈ 108 µM).

Take `O=C(c1cc2ccccc2o1)N1N=C(c2ccccc2)CC1c1ccccc1` (centres undefined): in data set [1], the RFU turned out to be 18.8. The same compound returned a half-maximal inhibitory concentration (IC50) in data set [2] of 7.58 µg/mL (≈ 20.7 µM).

In the case of `O=C(c1cc2ccccc2o1)N1N=C(c2ccc(Cl)cc2)CC1c1ccccc1` (centres undefined), in data set [1], the RFU was determined as 6.77. Besides, in data set [2], half-maximal inhibition (IC50) was put at 13.6 µg/mL (≈ 34 µM).

On to `O=C(c1cc2ccccc2o1)N1N=C(c2ccc(F)cc2)CC1c1ccc(F)cc1` (centres undefined), for which the RFU in data set [1] was 14.56. Besides, in data set [2], the concentration for half-maximal inhibition (IC50) is above 50 µg/mL.

For `Cc1ccc(C2CC(c3ccc(F)cc3)=NN2C(=O)c2cc3ccccc3o2)cc1` (centres undefined), the RFU in data set [1] was 10.52. The concentration for half-maximal inhibition (IC50) in data set [2] was above 50 µg/mL.

With `O=C(c1cc2ccccc2o1)N1N=C(c2ccc(F)cc2)CC1c1ccccc1` (centres undefined), in data set [1], the RFU is reported as 15.82. In addition, the half-inhibitory concentration (IC50) in data set [2] came out at 11.8 µg/mL (≈ 30.6 µM).

Take `O=C(c1cc2ccccc2o1)N1N=C(c2ccc(Cl)cc2)CC1c1ccccc1Cl` (centres undefined): in data set [1], the RFU was determined as 6.02. For the same compound, in data set [2], the midpoint of inhibition, the IC50, lay at 44.8 µg/mL (≈ 103 µM).

With `O=C(c1cc2ccccc2o1)N1N=C(c2ccc(F)cc2)CC1c1ccc([N+](=O)[O-])cc1` (centres undefined), the RFU in data set [1] amounted to 12.58. For the same compound, the IC50 in data set [2] was above 50 µg/mL.

`COc1ccc(C2CC(c3ccccc3)=NN2C(=O)c2cc3ccccc3o2)cc1` (centres undefined): the RFU in data set [1] is reported as 26.77. For the same compound, the IC50 in data set [2] was 4.57 µg/mL (≈ 11.5 µM).

Turning to `O=C(c1cc2ccccc2o1)N1N=C(c2ccccc2)CC1c1ccc([N+](=O)[O-])cc1` (centres undefined), the RFU in data set [1] turned out to be 15.18. In data set [2], this compound gave a concentration for half-maximal inhibition (IC50) of 4.87 µg/mL (≈ 11.8 µM).

Regarding `COc1ccc(C2CC(c3ccc(Cl)cc3)=NN2C(=O)c2cc3ccccc3o2)cc1` (centres undefined), the RFU in data set [1] was found to be 5.85. In data set [2], the IC50 is 5.74 µg/mL (≈ 13.3 µM).

As for `Cc1ccc(C2CC(c3ccccc3)=NN2C(=O)c2cc3ccccc3o2)cc1` (centres undefined), the RFU in data set [1] came out at 7.59. The midpoint of inhibition in data set [2], the IC50, lay at 16.6 µg/mL (≈ 43.6 µM).

In the case of `O=C(c1cc2ccccc2o1)N1N=C(c2ccccc2)CC1c1ccccc1Cl` (centres undefined), in data set [1], the RFU is 16.1. The IC50 in data set [2] came to 6.22 µg/mL (≈ 15.5 µM).
